Experiment [1] concerns the target Telomerase reverse transcriptase (Homo sapiens, UniProt O14746). Nature of the experiment: Inhibition of telomerase in human HepG2 cells after 24 hrs by TRAP-PCR-ELISA assay. In kind it is cell-based. The essentials: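 Cells in serum/penicillin/streptomycin medium (37 °C, 5% CO₂) were seeded at 5×10⁴ per T25 flask and allowed to adhere. After 24 h treatment, cells were lysed in RIPA buffer on ice for 30 min and spun at 12,000 g for 20 min at 4 °C. For the kit-based TRAP-PCR-ELISA, PCR ran 94 °C 120 s, then 35 cycles of 94/50/72 °C. Product was hybridised to a DIG probe, captured via biotin-streptavidin, detected with peroxidase anti-DIG, and read at 490 nm.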

The subject of another experiment is HeLa. Briefly: Antiproliferative activity against human HeLa cells after 48 hrs by MTT method. In kind it is functional, cell-based. (In general: Formazan colour is commonly taken as a measure of viable cells.)
The next experiment has as its system BGC-823. Briefly: Antiproliferative activity against human BGC823 cells after 48 hrs by MTT method. The conditions noted are these: BGC-823, 48 h. The experiment is classed as functional, cell-based. The essentials:
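MTT assay. Cells were seeded at 10⁴ per well and held 24 h at 37 °C with 5% CO₂. […] After 48 h, 5 mg/mL MTT in PBS was added for 4 h. Formazan was dissolved in DMSO and absorbance read at 490 nm.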

The test system of a further experiment is HepG2. Nature of the experiment: Antiproliferative activity against human HepG2 cells after 48 hrs by MTT method. The experiment is classed as functional, cell-based. The conditions noted are these: HepG2, 48 h.
Experiment [2] can be described thus: Antiproliferative activity against human SW1116 cells after 48 hrs by MTT method. The experiment is classed as functional, cell-based. The conditions noted are these: SW 1116, 48 h.

Chain of Telomerase reverse transcriptase (O14746 whole entry): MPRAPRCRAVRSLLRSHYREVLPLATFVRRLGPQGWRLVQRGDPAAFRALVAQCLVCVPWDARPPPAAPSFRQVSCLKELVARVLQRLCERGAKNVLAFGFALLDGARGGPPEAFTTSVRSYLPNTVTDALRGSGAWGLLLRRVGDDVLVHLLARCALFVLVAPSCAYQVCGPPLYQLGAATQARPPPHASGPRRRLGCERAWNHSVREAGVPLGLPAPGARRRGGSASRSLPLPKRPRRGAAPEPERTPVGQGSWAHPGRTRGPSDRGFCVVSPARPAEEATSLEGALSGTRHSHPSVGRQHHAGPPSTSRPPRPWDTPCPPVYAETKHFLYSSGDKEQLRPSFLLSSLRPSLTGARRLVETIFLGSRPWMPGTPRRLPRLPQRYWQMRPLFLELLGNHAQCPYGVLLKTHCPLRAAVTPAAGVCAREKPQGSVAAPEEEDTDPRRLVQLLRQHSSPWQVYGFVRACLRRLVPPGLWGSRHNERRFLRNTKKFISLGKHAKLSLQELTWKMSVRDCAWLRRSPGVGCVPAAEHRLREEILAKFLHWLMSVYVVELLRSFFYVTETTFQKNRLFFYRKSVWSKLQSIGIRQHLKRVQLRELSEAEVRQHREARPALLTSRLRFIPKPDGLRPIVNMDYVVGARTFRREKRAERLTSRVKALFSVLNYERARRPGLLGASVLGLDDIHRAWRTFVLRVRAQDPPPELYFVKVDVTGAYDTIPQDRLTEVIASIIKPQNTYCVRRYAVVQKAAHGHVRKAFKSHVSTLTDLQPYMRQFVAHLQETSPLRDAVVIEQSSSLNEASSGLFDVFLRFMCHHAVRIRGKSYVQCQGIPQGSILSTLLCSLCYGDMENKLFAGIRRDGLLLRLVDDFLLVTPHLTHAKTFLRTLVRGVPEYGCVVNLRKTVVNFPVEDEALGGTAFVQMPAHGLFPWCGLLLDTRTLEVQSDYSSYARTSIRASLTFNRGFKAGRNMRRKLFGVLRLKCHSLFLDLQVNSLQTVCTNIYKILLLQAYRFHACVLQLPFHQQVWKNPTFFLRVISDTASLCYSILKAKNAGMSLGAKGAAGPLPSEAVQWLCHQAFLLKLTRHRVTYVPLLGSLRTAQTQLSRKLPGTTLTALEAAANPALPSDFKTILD

On to `Brc1ccccc1CSc1nnc(-c2cnccn2)s1`, for which the IC50 (usually the point on the concentration scale where inhibition reaches its midpoint) in experiment [1] was determined as 3.97 µM; in the experiment on HeLa it was 21.3 µM; in the experiment with BGC-823, 18.9 µM; in the experiment with HepG2 it was 9.81 µM; in experiment [2] it was 6.95 µM.

With `Brc1ccc(CSc2nnc(-c3cnccn3)o2)cc1`, the IC50 in the experiment with HeLa was 21.6 µM; in the experiment with BGC-823, 25.7 µM; with HepG2, 13.2 µM; in experiment [2], 14.4 µM.

For the molecule `Clc1cccc(CSc2nnc(-c3cnccn3)s2)c1`, the IC50 was 3.12 µM in experiment [1]; 29.7 µM in the experiment on HeLa; 14.7 µM in the experiment on BGC-823; 7.03 µM in the experiment on HepG2; 12.1 µM in experiment [2].

For `Clc1ccc(CSc2nnc(-c3cnccn3)n2-c2ccccc2)cc1`, the IC50 was 13.4 µM in experiment [1]; over 50 µM with HeLa; 27.7 µM with BGC-823; 15.3 µM in the experiment on HepG2; 12.5 µM in experiment [2].

`Clc1ccccc1CSc1nnc(-c2cnccn2)o1`: the IC50 came out at 23 µM in the experiment with HeLa, 27.7 µM with BGC-823, 12.3 µM in the experiment with HepG2 and 15.1 µM in experiment [2].

As to `Clc1ccc(CSc2nnc(-c3cnccn3)o2)cc1`, the IC50 was determined as 24.6 µM in the experiment on HeLa, 30 µM in the experiment on BGC-823, 11.5 µM in the experiment on HepG2 and 17.3 µM in experiment [2].

In the case of `Fc1cccc(F)c1CSc1nnc(-c2cnccn2)o1`, the IC50 with HeLa is over 50 µM; in the experiment on BGC-823, over 50 µM; in the experiment with HepG2 it was 17.1 µM; in experiment [2], 23.8 µM.

As for `Fc1ccc(CSc2nnc(-c3cnccn3)o2)c(F)c1`, the IC50 is 26.7 µM in the experiment with HeLa, 33 µM with BGC-823, 14.4 µM with HepG2 and 19.3 µM in experiment [2].

Take `O=c1[nH]cc(F)c(=O)[nH]1` [FLUOROURACIL]: the IC50 worked out at 3.25 µM with HeLa, 1.3 µM in the experiment with HepG2 and 2.41 µM in experiment [2].

Consider `Clc1ccccc1CSc1nnc(-c2cnccn2)s1`, for which the IC50 is 28.9 µM with HeLa, 20.3 µM in the experiment on BGC-823, 10.8 µM with HepG2 and 7.53 µM in experiment [2].

For `Clc1cccc(CSc2nnc(-c3cnccn3)o2)c1`, the IC50 in experiment [1] turned out to be 6.38 µM; in the experiment with HeLa, 14.6 µM; in the experiment with BGC-823, 15.8 µM; in the experiment on HepG2, 7.5 µM; in experiment [2], 7.88 µM.

As to `Fc1ccc(CSc2nnc(-c3cnccn3)n2-c2ccccc2)cc1`, the IC50 stood at 15 µM in experiment [1]; 7.3 µM in the experiment with HeLa; 27.2 µM with BGC-823; 10.1 µM in the experiment with HepG2; 4.12 µM in experiment [2].

For `Brc1cccc(CSc2nnc(-c3cnccn3)o2)c1`, the IC50 in experiment [1] worked out at 3.59 µM; with HeLa, 30.3 µM; in the experiment on BGC-823 it was 11.5 µM; with HepG2, 5.79 µM; in experiment [2] it was 5.06 µM.

Consider `Brc1ccc(CSc2nnc(-c3cnccn3)n2-c2ccccc2)cc1`, for which the IC50 is 7.13 µM in experiment [1]; 8.63 µM with HeLa; 19.8 µM in the experiment with BGC-823; 11.4 µM with HepG2; 6.21 µM in experiment [2].

Consider `Clc1ccc(CSc2nnc(-c3cnccn3)s2)cc1`, for which the IC50 in experiment [1] was 7.88 µM; in the experiment with HeLa, 18.9 µM; in the experiment with BGC-823, 13.4 µM; with HepG2, 6.23 µM; in experiment [2] it was 4.77 µM.

In the case of `Fc1ccccc1CSc1nnc(-c2cnccn2)n1-c1ccccc1`, the IC50 is 17.6 µM in experiment [1]; 44.1 µM in the experiment with HeLa; over 50 µM with BGC-823; 19.3 µM in the experiment with HepG2; 18.8 µM in experiment [2].

In turn, `CN[C@@H]1C[C@H]2O[C@@](C)([C@@H]1OC)n1c3ccccc3c3c4c(c5c6ccccc6n2c5c31)C(=O)NC4` [STAUROSPORINE] showed an IC50 in the experiment with BGC-823 of 6.83 µM.

As for `c1ccc(CSc2nnc(-c3cnccn3)n2-c2ccccc2)cc1`, the IC50 is 35.6 µM in the experiment on HeLa, over 50 µM with BGC-823, 17.1 µM in the experiment on HepG2 and 15.4 µM in experiment [2].

As for `Brc1ccccc1CSc1nnc(-c2cnccn2)o1`, the 50% inhibitory concentration (IC50) in experiment [1] amounted to 3.55 µM; with HeLa it was 8.89 µM; with BGC-823, 17.6 µM; with HepG2, 4.22 µM; in experiment [2] it was 2.46 µM.

In the case of `Fc1ccc(CSc2nnc(-c3cnccn3)n2-c2ccccc2)c(F)c1`, the IC50 with HeLa was 12.5 µM; with BGC-823, 17.8 µM; in the experiment with HepG2, 10.4 µM; in experiment [2], 4.65 µM.

On to `Brc1cccc(CSc2nnc(-c3cnccn3)n2-c2ccccc2)c1`, for which the IC50 in the experiment with HeLa is 9.58 µM; in the experiment with BGC-823, 18.3 µM; in the experiment with HepG2, 10.6 µM; in experiment [2], 5.03 µM.

In the case of `Brc1ccccc1CSc1nnc(-c2cnccn2)n1-c1ccccc1`, the IC50 was over 50 µM with HeLa, 36.2 µM in the experiment on BGC-823, 11.6 µM with HepG2 and 19.4 µM in experiment [2].

As to `Clc1cccc(CSc2nnc(-c3cnccn3)n2-c2ccccc2)c1`, the IC50 with HeLa amounted to 13.5 µM; with BGC-823 it was 20.3 µM; with HepG2 it was 19.6 µM; in experiment [2] it was 6.61 µM.

In the case of `Fc1ccc(CSc2nnc(-c3cnccn3)s2)c(F)c1`, the IC50 was determined as 20.9 µM in the experiment on HeLa, 14.5 µM in the experiment with BGC-823, 9.63 µM in the experiment on HepG2 and 5.18 µM in experiment [2].

For `c1ccc(CSc2nnc(-c3cnccn3)o2)cc1`, the IC50 in the experiment with HeLa came to 21.1 µM; in the experiment with BGC-823, 25 µM; with HepG2, 11.2 µM; in experiment [2], 34 µM.

For `Fc1ccccc1CSc1nnc(-c2cnccn2)o1`, the IC50 with HeLa turned out to be 25.3 µM; in the experiment with BGC-823, 18.2 µM; in the experiment with HepG2, 12.5 µM; in experiment [2], 16.8 µM.

Regarding `c1ccc(CSc2nnc(-c3cnccn3)s2)cc1`, the IC50 in the experiment with HeLa worked out at 34.4 µM; in the experiment with BGC-823 it was 21.2 µM; with HepG2, 11.3 µM; in experiment [2], 7.88 µM.

Consider `Clc1ccccc1CSc1nnc(-c2cnccn2)n1-c1ccccc1`, for which the 50% inhibitory concentration (IC50) in the experiment on HeLa is over 50 µM; in the experiment on BGC-823 it was 34.7 µM; with HepG2, 18.8 µM; in experiment [2], 18.1 µM.

Consider `Fc1cccc(F)c1CSc1nnc(-c2cnccn2)s1`, for which the IC50 in the experiment on HeLa stood at 29.2 µM; in the experiment on BGC-823, 18.6 µM; in the experiment on HepG2, 6.9 µM; in experiment [2], 16.8 µM.

Take `Fc1ccc(CSc2nnc(-c3cnccn3)s2)cc1`: the IC50 in experiment [1] was 12.1 µM; with HeLa, over 50 µM; in the experiment with BGC-823, 29.3 µM; in the experiment on HepG2, 10.1 µM; in experiment [2] it was 17.1 µM.

As for `Fc1ccc(CSc2nnc(-c3cnccn3)o2)cc1`, the IC50 in experiment [1] was 17.1 µM; in the experiment with HeLa it was 41.6 µM; in the experiment with BGC-823, over 50 µM; with HepG2, 16.5 µM; in experiment [2] it was 22.7 µM.

Take `Fc1ccccc1CSc1nnc(-c2cnccn2)s1`: the IC50 was found to be 32.7 µM in the experiment with HeLa, 18.4 µM with BGC-823, 9.52 µM in the experiment on HepG2 and 6.77 µM in experiment [2].

With `Fc1cccc(F)c1CSc1nnc(-c2cnccn2)n1-c1ccccc1`, the IC50 in experiment [1] was 24.2 µM; with HeLa it was over 50 µM; with BGC-823, over 50 µM; with HepG2 it was 22.6 µM; in experiment [2] it was 24.1 µM.

Regarding `Brc1cccc(CSc2nnc(-c3cnccn3)s2)c1`, the IC50 in experiment [1] stood at 1.54 µM; in the experiment with HeLa it was 5.43 µM; in the experiment with BGC-823, 16.7 µM; in the experiment on HepG2, 1.79 µM; in experiment [2], 5.26 µM.

Values taken from ChEMBL document CHEMBL2157889, “Design, synthesis and biological evaluation of heterocyclic azoles derivatives containing pyrazine moiety as potential telomerase inhibitors” (Bioorg Med Chem, 2012).
